Measured values taken from ChEMBL document CHEMBL1275590, “Novel arylimidamides for treatment of visceral leishmaniasis” (Antimicrob Agents Chemother, 2010).
Activity calls are given as the source filed them.

How the values were obtained:
Mus musculus [1] = experiment: Toxicity in BALB/c mouse assessed as splenic lymphoid depletion at 150 mg/kg/day, po; format: organism-based; parameters: route oral; settings: in vivo
Method in brief: (§1)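 Five-day repeat-dose study in female BALB/c mice (n = 5 per dose level): oral dosing once daily for five consecutive days in sterile water prepared fresh daily under yellow light, 20 ml/kg. Vehicle controls received sterile water only. Clinical observations and body weights were recorded, with blood for hematology and serum chemistry taken on day 6 before necropsy. A veterinary pathologist examined formalin-fixed tissues.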

[2] = Half life in Swiss Webster mouse at 4.9 mg/kg, iv by HPLC-MS/MS analysis; format: ADME, organism-based; parameters: dose 4.9 mg/kg, route intravenous; settings: in vivo
Method in brief: (§2)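 Male Swiss Webster mice, n = 3 per time point. For i.v., the compound was dissolved in sterile water, diluted 1:1 with 2× saline, and given as a tail-vein bolus over ~10–20 s. For p.o., it was given by gavage in sterile water. Dose volume was 5 ml/kg. Terminal plasma was taken from 5 min to 72 h and measured by HPLC-MS/MS (calibration 2.5–10,000 nM). Parameters came from noncompartmental analysis.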

Mus musculus [3] = experiment: Volume of distribution in Swiss Webster mouse at 16.5 mg/kg, po by HPLC-MS/MS analysis; format: ADME, organism-based; parameters: dose 16.5 mg/kg, route oral; settings: in vivo
Method in brief: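 Male Swiss Webster mice (n = 3 per time point) got a single oral gavage dose in sterile water, 5 ml/kg. The 5 mM formulation was a clear solution; the 20 and 40 mM formulations were gelatinous. Terminal blood was collected from 5 min to 72 h postdose, and plasma was analysed by HPLC-MS/MS. Volume of distribution came from noncompartmental analysis.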

[4] = Oral bioavailability in Swiss Webster mouse at 16.5 mg/kg by HPLC-MS/MS analysis; format: ADME, organism-based; settings: in vivo
Method in brief: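 Male Swiss Webster mice (n = 3 per time point), single dose by oral gavage (sterile water solution) or tail-vein bolus i.v. (water diluted 1:1 with 2× saline, over ~10–20 s); dose volume 5 ml/kg. Terminal blood sampled from 5 min to 72 h postdose; plasma quantified by HPLC-MS/MS (positive-ion SRM). Noncompartmental analysis gave Cmax, Tmax, AUC0-∞, CL, Vss; bioavailability from p.o. versus i.v. exposure.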

Mus musculus [5] = experiment: Toxicity in BALB/c mouse at 150 mg/kg/day, po administered for five days measured on day 5; format: organism-based; parameters: route oral; settings: in vivo; method in brief: as §1
Mus musculus [6] = experiment: Toxicity in BALB/c mouse assessed as hyperactivity at 150 mg/kg/day, po administered for five days measured on day 5; format: organism-based; parameters: route oral; settings: in vivo
Method in brief: (§3)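 Female BALB/c mice (n = 5 per dose), dosed once daily for 5 consecutive days p.o. (20 ml/kg) or i.v. (10 ml/kg) with compound in sterile water, prepared fresh daily under yellow light. Vehicle controls n = 5 per route. Clinical observations, body weights, serum chemistry and hematology on day 6 before necropsy; histopathology of formalin-fixed tissues. Chemistry analysed by one-way ANOVA with Dunnett's posttest.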

Mus musculus [7] = experiment: Toxicity in BALB/c mouse assessed as decrease in body weight at 150 mg/kg/day, po administered for five days; format: organism-based; parameters: route oral; settings: in vivo; method in brief: as §3
Mus musculus [8] = experiment: Toxicity in BALB/c mouse assessed as decrease in liver weight at 150 mg/kg/day, po administered for five days; format: organism-based; parameters: route oral; settings: in vivo; method in brief: as §3
[9] = Induction of mutagenicity in Salmonella serovar Typhimurium TA 100 assessed as number of revertant colonies at 10 ug by Ames assay in presence of Aroclor 1254-induced rat liver S9 metabolic activation system; format: toxicity, subcellular, Salmonella enterica subsp. enterica serovar Typhimurium
Method in brief: (§4)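 Ames plate incorporation with S. Typhimurium TA98 and TA100, with or without Aroclor 1254-induced rat liver S9 (10% vol/vol). Compound was dissolved in sterile water and serially diluted to 1–500 μg/plate. Positive controls were 2-nitrofluorene and sodium azide without S9, and 2-aminoanthracene with S9; sterile water and DMSO served as vehicles. Revertant colonies and background lawn were scored. A mutagen was defined as a mean revertant count at least 2-fold over solvent control. Single experiment.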

[10] = Induction of mutagenicity in Salmonella serovar Typhimurium TA 98 assessed as number of revertant colonies at 1 ug by Ames assay; format: toxicity, Salmonella enterica subsp. enterica serovar Typhimurium; settings: in vivo; method in brief: as §4
[11] = Induction of mutagenicity in Salmonella serovar Typhimurium TA 100 assessed as number of revertant colonies at 5 ug by Ames assay; format: toxicity, Salmonella enterica subsp. enterica serovar Typhimurium; settings: in vivo
Method in brief: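 Plate incorporation method with TA100, with and without Aroclor 1254-induced rat liver S9 (10% vol/vol). Compound dissolved in sterile water, serially diluted; plates scored for revertant count and background lawn versus controls. Mutagen if mean revertants at least 2-fold over mean solvent control. Positive controls: 2-nitrofluorene and sodium azide without S9, 2-aminoanthracene with S9; water and DMSO vehicles.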

Mus musculus [12] = experiment: Toxicity in BALB/c mouse at 50 mg/kg/day, po administered for five days; format: organism-based; parameters: route oral; settings: in vivo
Leishmania donovani [13] = experiment: Antileishmanial activity against Leishmania donovani promastigotes in BALB/c mouse assessed as inhibition of liver parasitemia at 30 mg/kg/day, ip administered for five days; format: functional, organism-based
Method in brief: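 Murine VL model in L. donovani-infected mice. Compounds were dissolved in water and given i.p. or p.o. once daily for 5 days (4 days for one i.p. regimen). Liver parasitemia was compared with untreated controls by unpaired Student's t test, P ≤ 0.05.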

Leishmania donovani [14] = experiment: Antileishmanial activity against Leishmania donovani WR378 infected in golden Syrian hamster assessed as reduction in liver parasitemia at 10 mg/kg/day, po administered for five days; format: functional; settings: 120 h
Method in brief: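 11-day golden hamster VL model adapted from an 8-day method, using L. donovani WR378 metacyclic promastigotes. Dosing was oral, once daily for 5 days. Animals were euthanized on day 11 post-infection. Liver, spleen and femoral bone marrow (flushed with Schneider's medium) were harvested.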

[15] = Cmax in Swiss Webster mouse at 5 mg/kg, iv by HPLC-MS/MS analysis; format: ADME, organism-based; parameters: dose 5 mg/kg, route intravenous; settings: in vivo; method in brief: as §2
[16] = Clearance in Swiss Webster mouse at 5 mg/kg, iv by HPLC-MS/MS analysis; format: ADME, organism-based; parameters: dose 5 mg/kg, route intravenous; settings: in vivo; method in brief: as §2
[17] = Cmax in Swiss Webster mouse at 70 mg/kg, po by HPLC-MS/MS analysis; format: ADME, organism-based; parameters: dose 70 mg/kg, route oral; settings: in vivo; method in brief: as §2
Mus musculus [18] = experiment: Toxicity in BALB/c mouse at 100 mg/kg/day, po administered for five days; format: organism-based; parameters: route oral; settings: in vivo; method in brief: as §1
Mus musculus [19] = experiment: Renal toxicity in BALB/c mouse assessed as phosphorus level in serum at 30 mg/kg/day, iv administered for five days (Rvb= 6.1 mg/dl); format: organism-based; parameters: route intravenous; settings: in vivo; method in brief: as §3
[20] = Induction of mutagenicity in Salmonella serovar Typhimurium TA 98 assessed as number of revertant colonies at 5 ug by Ames assay in presence of Aroclor 1254-induced rat liver S9 metabolic activation system; format: toxicity, subcellular, Salmonella enterica subsp. enterica serovar Typhimurium
Method in brief: (§5)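 Plate incorporation test, S. Typhimurium TA98 (and TA100), with or without Aroclor 1254-induced rat liver S9 (10% vol/vol). Compound dissolved in sterile water, serially diluted to 1–1,000 or 1–500 μg/plate. Positive controls: 2-nitrofluorene and sodium azide without S9, 2-aminoanthracene with S9; water and DMSO vehicle controls. Revertant colonies and background lawn scored; mutagen if mean revertants ≥2-fold solvent control. Single experiment.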

[21] = Induction of mutagenicity in Salmonella serovar Typhimurium TA 98 assessed as number of revertant colonies at 50 ug by Ames assay in presence of Aroclor 1254-induced rat liver S9 metabolic activation system; format: toxicity, subcellular, Salmonella enterica subsp. enterica serovar Typhimurium; method in brief: as §5
[22] = Drug level in Swiss Webster mouse kidney at 5 mg/kg, iv after 2 hrs by HPLC/UV analysis; settings: read-out: Drug uptake
[23] = Drug level in Swiss Webster mouse spleen at 70 mg/kg, po after 2 hrs by HPLC/UV analysis; settings: read-out: Drug uptake

Question: Which Activity (Mus musculus [1]) does the source give for `CCOc1cc(NC(=N)c2ccccn2)ccc1-c1ccc(-c2ccc(NC(=N)c3ccccn3)cc2OCC)o1` here?
Answer: Toxic

Question: What about the half-life [2] of the same molecule?
Answer: 18 h

Question: What about the Vd (Mus musculus [3]) of the same molecule?
Answer: 57 L/kg

Question: What about the bioavailability [4] of the same molecule?
Answer: 3.3%

Question: And the Activity (Mus musculus [5])?
Answer: Toxic

Question: What about the Activity (Mus musculus [6]) of the same molecule?
Answer: Toxic

Question: And the Activity (Mus musculus [7])?
Answer: Toxic

Question: And the Activity (Mus musculus [8])?
Answer: Toxic

Question: With `CC(C)Oc1cc(NC(=N)c2ccccn2)ccc1-c1ccc(-c2ccc(NC(=N)c3ccccn3)cc2OC(C)C)o1` as the molecule, how does the Activity [9] read?
Answer: 148

Question: What about the Activity [10] of the same molecule?
Answer: 38

Question: What about the Activity [11] of the same molecule?
Answer: 145

Question: What about the Activity (Mus musculus [12]) of the same molecule?
Answer: Non-toxic

Question: And the Activity (Leishmania donovani [13])?
Answer: Active

Question: What about the inhibition in vivo at 10 mg/kg/day (Leishmania donovani [14]) of the same molecule?
Answer: 10%

Question: And the Cmax [15]?
Answer: 10.4 µM

Question: And the clearance [16]?
Answer: 13.1 mL/min/kg

Question: What about the Cmax [17] of the same molecule?
Answer: 1.76 µM

Question: And the Activity (Mus musculus [18])?
Answer: Non-toxic

Question: And the Activity (Mus musculus [19])?
Answer: 7.6 mg/dL

Question: And the Activity [20]?
Answer: 48

Question: And the Activity [21]?
Answer: 39

Question: And the concentration at 2 h [22]?
Answer: 12.7 µM

Question: And the concentration at 2 h [23]?
Answer: 43.1 µM
